Measurements taken from ChEMBL document CHEMBL2385051, “Facile synthesis of new imidazo[1,2-a]pyridines carrying 1,2,3-triazoles via click chemistry and their antiepileptic studies” (Bioorg Med Chem Lett, 2013).
Activity calls are given as the source filed them. The rule behind the calls is not given here.

Experiments:
[1] = tested on: Mus musculus; assay: Neurotoxicity in NMRI mouse assessed as minimal motor impairment at 20 to 100 mg/kg, ip after 4 hrs by rotarod test; type: toxicity, organism-based; parameters: dose 20-100 mg/kg, route intraperitoneal; details: in vivo
How it was run: (§1)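 Rotarod motor-impairment test in mice given 20, 40 and 100 mg/kg doses, read 0.5 and 4 h after administration. The value recorded is the minimal dose producing toxicity in more than 50% of mice.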

[2] = tested on: Mus musculus; assay: Neurotoxicity in NMRI mouse assessed as minimal motor impairment at 20 to 100 mg/kg, ip after 0.5 hrs by rotarod test; type: toxicity, organism-based; parameters: dose 20-100 mg/kg, route intraperitoneal; details: in vivo; how it was run: as §1
[3] = tested on: Mus musculus; assay: Anticonvulsant activity in ip dosed NMRI mouse assessed as dose required to cause protection against subcutaneous pentylene tetrazole-induced seizure after 4 hrs; type: functional; details: read-out: MED
How it was run: (§2)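 Mice received 20, 40 and 100 mg/kg test doses. Seizures were induced by electrical shock (MES) or PTZ injection (scPTZ) at 0.5 and 4 h after dosing. The value recorded is the minimal dose protecting more than 50% of mice against seizure.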

[4] = tested on: Mus musculus; assay: Anticonvulsant activity in ip dosed NMRI mouse assessed as dose required to cause protection against subcutaneous pentylene tetrazole-induced seizure after 0.5 hrs; type: functional; details: read-out: MED; how it was run: as §2
[5] = tested on: Mus musculus; assay: Anticonvulsant activity in ip dosed NMRI mouse assessed as dose required to cause protection against maximal electroshock-induced seizures after 4 hrs; type: functional; details: read-out: MED; how it was run: as §2
[6] = tested on: Mus musculus; assay: Anticonvulsant activity in ip dosed NMRI mouse assessed as dose required to cause protection against maximal electroshock-induced seizures after 0.5 hrs; type: functional; details: read-out: MED; how it was run: as §2
[7] = tested on: Mus musculus; assay: Anticonvulsant activity in NMRI mouse assessed as protection against maximal electroshock-induced seizures at 20 to 100 mg/kg, ip after 4 hrs; type: functional, organism-based; how it was run: as §2
[8] = tested on: Mus musculus; assay: Anticonvulsant activity in NMRI mouse assessed as protection against maximal electroshock-induced seizures at 20 to 100 mg/kg, ip after 0.5 hrs; type: functional, organism-based; how it was run: as §2
[9] = tested on: Mus musculus; assay: Anticonvulsant activity in NMRI mouse assessed as protection against subcutaneous pentylene tetrazole-induced seizure at 20 to 100 mg/kg, ip after 0.5 hrs; type: functional, organism-based; how it was run: as §2
[10] = Neurotoxicity in ip dosed NMRI mouse assessed as dose required to cause minimal motor impairment after 4 hrs by rotarod test; type: toxicity, organism-based; details: in vivo, read-out: MTC50; how it was run: as §1
[11] = Neurotoxicity in ip dosed NMRI mouse assessed as dose required to cause minimal motor impairment after 0.5 hrs by rotarod test; type: toxicity, organism-based; details: in vivo, read-out: MTC50; how it was run: as §1

Compound	Activity [1]	Activity [2]	minimal effective dose [3] [mg/kg]	minimal effective dose [4] [mg/kg]	minimal effective dose [5] [mg/kg]	minimal effective dose [6] [mg/kg]	Activity [7]	Activity [8]	Activity [9]	TD50 at 4 h [10] [mg/kg]	TD50 at 0.5 h [11] [mg/kg]
Cc1ccc(-c2nc3c(C)cccn3c2/C=N/OCc2cn(Cc3ccc([N+](=O)[O-])cc3)nn2)cc1	Non-toxic	Non-toxic	20	20	40	40	–	–	–	–	–
Cc1ccc(-c2nc3ccc(Br)cn3c2/C=N/OCc2cn(Cc3ccc([N+](=O)[O-])cc3)nn2)cc1	Non-toxic	Non-toxic	20	20	100	40	–	–	–	–	–
C#CCO/N=C/c1c(-c2ccc(C)cc2)nc2c(C)cccn12	Non-toxic	Non-toxic	20	20	40	20	–	–	–	–	–
Cc1cccn2c(/C=N/OCc3cn(Cc4ccc([N+](=O)[O-])cc4)nn3)c(-c3ccc(F)cc3)nc12	–	–	40	–	–	–	inactive	inactive	inactive	100	100
Cc1cccn2c(/C=N/OCc3cn(Cc4ccc(C#N)cc4)nn3)c(-c3ccc(F)cc3)nc12	–	–	40	–	–	–	inactive	inactive	inactive	100	100
